One assay addresses GTPase KRas (Homo sapiens, UniProt P01116, G12V). The assay is described as follows: Inhibition of GFP-tagged KRAS G12V mutant (unknown origin) expressed in MDCK cells cotransfected with mCherry-CAXX assessed as increase in KRAS G12V-plasma membrane dissociation incubated for 48 hrs by quantitative confocal microscopic method. The class given is cell-based. In short, it runs like this: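 MDCK cells stably co-expressing mGFP-K-RasG12V and mCherry-CAAX (endomembrane marker) treated with a range of compound concentrations for 48h. Cells fixed in 4% paraformaldehyde, imaged by confocal microscopy. PM dissociation scored as the fraction of mCherry-CAAX co-localized with GFP-K-RasG12V (Manders coefficient). IC50 estimated from dose-response plots from three independent experiments.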

Assay [1] deals with GTPase HRas (Homo sapiens), P01112 [G12V]. The assay is described as follows: Inhibition of GFP-tagged HRAS G12V mutant (unknown origin) expressed in MDCK cells cotransfected with mCherry-CAXX assessed as effect on HRAS G12V-plasma membrane dissociation incubated for 48 hrs by quantitative confocal microscopic method. The class given is cell-based. The essentials: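 MDCK cells stably co-expressing mGFP-RasG12V (K- or H-) and mCherry-CAAX endomembrane marker treated with a range of concentrations for 48 h, fixed in 4% paraformaldehyde, imaged by quantitative confocal microscopy. Fraction of mCherry-CAAX co-localized with GFP-Ras by Manders coefficient; IC50 for PM dissociation estimated from dose-response plots of three independent experiments.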
Sequence of GTPase HRas (Homo sapiens), P01112 [G12V] (P01112 whole entry G12V): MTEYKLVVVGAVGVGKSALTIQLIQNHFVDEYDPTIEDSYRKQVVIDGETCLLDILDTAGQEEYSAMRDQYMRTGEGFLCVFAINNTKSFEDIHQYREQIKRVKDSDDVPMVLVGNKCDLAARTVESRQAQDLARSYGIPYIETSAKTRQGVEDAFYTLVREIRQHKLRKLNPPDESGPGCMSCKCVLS

Assay [2] concerns GTPase KRas (Homo sapiens), P01116 [G12V]. Put plainly: Inhibition of GFP-tagged KRAS G12V mutant (unknown origin) expressed in MDCK cells assessed as reduction in Akt phosphorylation level incubated for 48 hrs by Western blot analysis. The class given is cell-based. The essentials: (§1)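 MDCK cells stably expressing GFP-tagged K-RasG12V or H-RasG12V treated 48 h; lysates immunoblotted with anti-ppERK or anti-pAkt (S473) antibodies, total ERK and Akt as loading controls. Quantified as means ± S.E.M. of three independent experiments versus DMSO-treated cells; one-way ANOVA.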
Sequence of GTPase KRas (Homo sapiens), P01116 [G12V] (P01116 whole entry G12V): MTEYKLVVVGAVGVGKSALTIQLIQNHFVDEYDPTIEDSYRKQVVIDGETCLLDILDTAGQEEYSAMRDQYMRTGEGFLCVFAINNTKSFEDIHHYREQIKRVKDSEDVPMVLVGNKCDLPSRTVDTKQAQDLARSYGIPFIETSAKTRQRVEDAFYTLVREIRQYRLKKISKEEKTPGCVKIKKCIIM
(A western blot detects proteins with antibodies after separation by electrophoresis.)

Assay [3] has the same test system. Put plainly: Inhibition of GFP-tagged KRAS G12V mutant (unknown origin) expressed in MDCK cells assessed as reduction in ERK phosphorylation level incubated for 48 hrs by Western blot analysis. The class given is cell-based. The essentials:
as §1

The test system of assay [4] is GTPase HRas (Homo sapiens), P01112 [G12V]. Put plainly: Inhibition of GFP-tagged HRAS G12V mutant (unknown origin) expressed in MDCK cells assessed as reduction in Akt phosphorylation level incubated for 48 hrs by Western blot analysis. The class given is cell-based. In short, it runs like this:
as §1

The test system is the same in assay [5]. Put plainly: Inhibition of GFP-tagged HRAS G12V mutant (unknown origin) expressed in MDCK cells assessed as reduction in ERK phosphorylation level incubated for 48 hrs by Western blot analysis. The class given is cell-based. In short, it runs like this: as §1
For assay [6], the target named is GTPase KRas (Homo sapiens) (UniProt P01116). The assay is described as follows: Inhibition of KRAS in human NCI-H358 cells assessed as MARCK phosphorylation level at 1 uM incubated for 48 hrs by Western blot analysis (reference value: 1.00 +/- 0.39). The class given is cell-based.
Sequence of GTPase KRas (Homo sapiens) (P01116 whole entry, looked up): as the sequence (P01116 whole entry G12V) above, with V12G counted along it
The target is the same in assay [7]. The assay is described as follows: Inhibition of KRAS in human NCI-H358 cells assessed as MARCK phosphorylation level at 5 uM incubated for 48 hrs by Western blot analysis (reference value: 1.00 +/- 0.39). The class given is cell-based.
Assay [8] has the same target. The assay is described as follows: Inhibition of KRAS in human NCI-H358 cells assessed as MARCK phosphorylation level at 10 uM incubated for 48 hrs by Western blot analysis (reference value: 1.00 +/- 0.39). The class given is cell-based.
Assay [9] shares this target. Put plainly: Inhibition of KRAS in human NCI-H358 cells assessed as MARCK phosphorylation level at 25 uM incubated for 48 hrs by Western blot analysis (reference value: 1.00 +/- 0.39). The class given is cell-based.
The test system of assay [10] is GTPase KRas (Homo sapiens), P01116 [G12V]. The assay is described as follows: Inhibition of GFP-tagged KRAS G12V mutant (unknown origin) expressed in MDCK cells assessed as MARCK phosphorylation level at 1 uM incubated for 48 hrs by Western blot analysis (reference value: 1.00 +/- 0.13). The class given is cell-based.
Assay [11] has the same test system. Put plainly: Inhibition of GFP-tagged KRAS G12V mutant (unknown origin) expressed in MDCK cells assessed as MARCK phosphorylation level at 5 uM incubated for 48 hrs by Western blot analysis (reference value: 1.00 +/- 0.13). The class given is cell-based.
Assay [12] shares this test system. The assay is described as follows: Inhibition of GFP-tagged KRAS G12V mutant (unknown origin) expressed in MDCK cells assessed as MARCK phosphorylation level at 10 uM incubated for 48 hrs by Western blot analysis (reference value: 1.00 +/- 0.13). The class given is cell-based.
Assay [13] has the same test system. The assay is described as follows: Inhibition of GFP-tagged KRAS G12V mutant (unknown origin) expressed in MDCK cells assessed as MARCK phosphorylation level at 25 uM incubated for 48 hrs by Western blot analysis (reference value: 1.00 +/- 0.13). The class given is cell-based.
Assay [14] relates to GTPase KRas (Homo sapiens), P01116 [G12V,S181A]. The assay is described as follows: Inhibition of GFP-tagged KRAS G12V/S181A mutant (unknown origin) expressed in MDCK cells cotransfected with mCherry-CAXX assessed as reduction in KRAS G12V-plasma membrane dissociation incubated for 48 hrs by quantitative confocal microscopic method. The class given is cell-based.
Sequence of GTPase KRas (Homo sapiens), P01116 [G12V,S181A] (P01116 1-164 with tags or gaps G12V,S181A): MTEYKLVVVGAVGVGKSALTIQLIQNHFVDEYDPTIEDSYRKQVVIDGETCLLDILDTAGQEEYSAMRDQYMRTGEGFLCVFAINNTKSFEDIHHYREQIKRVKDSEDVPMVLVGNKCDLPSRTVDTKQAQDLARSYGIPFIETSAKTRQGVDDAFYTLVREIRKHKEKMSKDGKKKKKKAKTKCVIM
Assay [15] addresses GTPase KRas (Homo sapiens) (UniProt P01116). Put plainly: Inhibition of KRAS in human NCI-H358 cells assessed as increase in MARCK phosphorylation level incubated for 48 hrs by Western blot analysis.
In assay [16] the test system is GTPase KRas (Homo sapiens), P01116 [G12V]. The assay is described as follows: Inhibition of GFP-tagged KRAS G12V mutant (unknown origin) expressed in MDCK cells assessed as increase in MARCK phosphorylation level incubated for 48 hrs by Western blot analysis.

The source of these data is ChEMBL document CHEMBL4619740, “Chalcones bearing a 3,4,5-trimethoxyphenyl motif are capable of selectively inhibiting oncogenic K-Ras signaling” (Bioorg Med Chem Lett, 2020).

Activity calls are given as the source filed them. The calls are words filed in the database; no cut-off is given here.

Sequence of GTPase KRas (P01116 whole entry G12V): as the sequence (P01116 whole entry G12V) above

For the compound `COc1ccc(C(=O)/C=C/c2cc(OC)c(OC)c(OC)c2)cc1`, on GTPase KRas, the IC50 turned out to be 8.29 µM.

With `COc1cc(/C=C/C(=O)c2ccc(F)cc2)cc(OC)c1OC`, the half-inhibitory concentration (IC50) at GTPase KRas came out at 15.9 µM.

Turning to `COc1cc(/C=C/C(=O)c2ccc(N)cc2)cc(OC)c1OC`, the IC50 on GTPase KRas came to 9.17 µM.

In the case of `COc1cc(/C=C/C(=O)c2ccc(Br)cc2)cc(OC)c1OC`, the IC50 on GTPase KRas is 24.6 µM.

For the compound `COc1cc(/C=C/C(=O)c2ccc(N(C)C)cc2)cc(OC)c1OC`, the IC50 on GTPase KRas amounted to 7.42 µM. The inhibition entry in [1] is “inactive”.

In the case of `COc1cc(/C=C/C(=O)c2ccc([N+](=O)[O-])cc2)cc(OC)c1OC`, the IC50 at GTPase KRas was determined as 7.01 µM. In addition, the inhibition entry in assay [1], in assay [4], in assay [5] and in [14] was “inactive” throughout. Besides, the inhibition result in assay [2] and in [3] was “Active” each time. For the same compound, the fold change (FC) was 1.89 in assay [6]; 1.92 in assay [7]; 2.57 in assay [8]; 2.65 in assay [9]; 1.31 in assay [10]; 1.76 in [11]. The fold change (FC) in assay [12] was found to be 2.85; in assay [13], 2.8. The inhibition entry in [15] and in [16] was “Dose-dependent effect” throughout.

Consider `COc1cc(C(=O)/C=C/c2c(F)cccc2F)cc(OC)c1OC`, for which the IC50 at GTPase KRas worked out at 7.49 µM.

Turning to `COc1cc(C(=O)/C=C/c2ccc([N+](=O)[O-])cc2)cc(OC)c1OC`, the IC50 on GTPase KRas was 8.2 µM.

Take `COc1cc(/C=C/C(=O)c2c(F)cccc2F)cc(OC)c1OC`: the IC50 on GTPase KRas is 8.2 µM.

`COc1cc(/C=C/C(=O)c2ccccn2)cc(OC)c1OC`: the IC50 at GTPase KRas is 53 µM.

One may read the IC50 as the concentration at which inhibition is half-maximal.
